From PubChem
Most compounds without a hit are left out; they make up all but 11% or so of the library.
S1P1 ag pot: S1P1 agonists and agonism potentiators, primary screen, cell-based, primary and confirmation screens, CRE-bla reporter; Sphingosine 1-phosphate receptor 1 (Homo sapiens), P21453; S1P1 CRE-bla cells, forskolin, beta-lactamase FRET, potentiator mode; S1P1 agonist co-added at EC20, 2 nM; 100% = saturating reference agonist, 0% = basal; activation, % at 9.5 µM; 0.57% of 56,000 active;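 active = activation above a cutoff set at the mean activation of all tested compounds plus 3 SD, cut at about 54% in these data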;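 note: forskolin at 4 µM as EC80 and the EC20 agonist is SEW2871; 100% = SEW2871 at its EC100 plus forskolin at EC80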
D1 mod: D1 CRE-luciferase signal change, two-sided – cell-based, HEK293 D1, dopamine EC30, D1 allosteric modulator project, primary screen | dopamine EC30 potentiation; actives deviate in either direction | B-score at 10 µM | AID 641, 2007 | D(1A) dopamine receptor (Homo sapiens), P21728 | 5.9% of 58,000 active;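 active = luminescence count or its row- and column-corrected plate score outside the 99.7% band of the plate's sample wells, on either side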
M1 antagonist: antagonists of rat M1 muscarinic receptor; Muscarinic acetylcholine receptor M1 (Rattus norvegicus), P08482; CHO-M1 cells, Fluo-4 calcium, ACh EC80 antagonist mode; active compounds read low; B-score at 10 µM; 3.4% of 64,000 active;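 active = calcium fluorescence response, raw or row-and-column corrected B-score, differing from the plate sample mean either way at a set confidence level, mostly lower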
TNAP act mid DEA: human TNAP enzyme activators, primary screen, biochemical, luminescent, intermediate phosphate acceptor level; activation factor at 20 µM; 64,000 tested, under 10 active; Alkaline phosphatase, tissue-nonspecific isozyme (Homo sapiens), P05186; purified TNAP, CDP-star luminescence, 100 mM DEA, 30 min; active compounds read high; scale: 0 levamisole-inhibited, 1 vehicle-only enzyme;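 active = activation factor of at least 2 at 20 µM, relative to controls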
M1 ag: M1 muscarinic receptor agonists, primary screen, CHO-M1 cells, Fluo-4 calcium, agonist mode | AID 626, 2007 | B-score at 10 µM | Fluo-4 calcium fluorescence; active compounds read high | 3% of 64,000 active | Muscarinic acetylcholine receptor M1;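 active = fluorescence rise, raw or as B-score row- and column-corrected plate score, outside the 99.7% band of its plate's samples, either direction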
S1P3 ag: human S1P3 receptor agonists, primary screen, cell-based, primary and confirmation, NFAT-BLA reporter | AID 373, 2006 | Sphingosine 1-phosphate receptor 3 (Homo sapiens), Q99500 | S1P3 NFAT-BLA reporter cells, agonism, FRET ratio; relative to 1 µM S1P, basal subtracted | 0.1% of 60,000 active | activation, % at 4.5 µM;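 active = activation above the screen-wide mean plus 3 SD, cut at about 4.5% in these data, passing the limit was not always enough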
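Assay system: stable CHO line with human S1P3, Gα16, NFAT-BLA reporter; Detection: FRET β-lactamase substrate fluorescence, excitation 405 nm, 460/535 nm emission ratio, background-subtracted; Read-out: percent activation versus median 1 µM S1P response, basal-subtracted, per plate; Incubation: cells plated overnight, compound 4 h 37 °C, substrate 2 h RT.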
M1 agonist conf: rat M1 muscarinic receptor agonists, confirmation, CHO-M1 cells, Fluo-4 calcium, duplicate retest; shares compounds with M1 ag; Fluo-4 calcium fluorescence, agonist mode; actives lie on both sides; fluorescence change (max-min) at 10 µM; 19% of 1,700 active; AID 1488, 2009;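 active = fluorescence change differs from the solvent-only DMSO control mean at a set confidence level in both duplicate runs; inconclusive = differs from solvent-only control mean in just one of two runs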;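 note: an EC20 dose of acetylcholine follows compound addition during the same imaging run; raw fluorescence intensity difference in instrument units with no normalization to controls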
M4 ag counter: agonist activity at rat M4 receptor, confirmation, counter-screen for M1 allosteric modulator project, cell-based, agonist mode; shares compounds with M1 ag; CHO M4/Gqi5 cells, Fluo-4 calcium fluorescence; actives lie on both sides; fluorescence change (max-min) at 10 µM; 9% of 1,700 active;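 active = fluorescence change differing from the plate's solvent-only control wells at 99.7% confidence in both duplicates, whether higher or lower; inconclusive = differs from solvent controls in only one of two duplicates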
Target sequence (P08485 whole entry, looked up): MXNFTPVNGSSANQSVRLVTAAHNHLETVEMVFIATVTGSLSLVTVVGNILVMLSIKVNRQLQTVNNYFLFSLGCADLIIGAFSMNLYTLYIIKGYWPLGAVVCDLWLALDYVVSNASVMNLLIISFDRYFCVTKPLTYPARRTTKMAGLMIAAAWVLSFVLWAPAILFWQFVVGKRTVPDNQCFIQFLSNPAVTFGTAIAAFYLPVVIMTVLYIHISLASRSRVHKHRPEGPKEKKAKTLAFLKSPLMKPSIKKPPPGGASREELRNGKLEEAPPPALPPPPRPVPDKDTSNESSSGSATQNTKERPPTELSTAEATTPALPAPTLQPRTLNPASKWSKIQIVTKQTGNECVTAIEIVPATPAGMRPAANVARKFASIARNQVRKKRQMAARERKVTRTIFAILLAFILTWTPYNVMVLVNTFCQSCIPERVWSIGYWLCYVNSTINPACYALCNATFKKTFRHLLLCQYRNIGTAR
* hit, by the source's call; ? = inconclusive; . = no result given.

SMILES	S1P1 ag pot	D1 mod	M1 antagonist	TNAP act mid DEA	M1 ag	S1P3 ag	M1 agonist conf	M4 ag counter
CC(C)(C)c1cc(-c2ccco2)c(C#N)c(SCC#N)n1	5	0.048	0.4	0.9	0.26	3	.	.
COc1cccc(-c2cc(C(=O)N3CCN(c4ncccn4)CC3)c3ccccc3n2)c1	-19	0.072	-1.9	0.9	3.1	-1	.	.
Cc1nn(CC(=O)N(C)C)c(=O)c2ccccc12	-17	0.8	0.41	0.9	4.2*	0	-5.6	-25
Cc1ccc(S(=O)(=O)NC(=O)COc2ccccc2C(N)=O)cc1	.	.	0.3	1	0.91	0	.	.
CCOC(=O)c1c(C)[nH]c(NC(=O)N2CCOCC2)c1C	-22	-0.12	-0.12	0.9	0	0	.	.
O=c1c2ccccc2c(/C=N/n2cnnc2)c(O)n1-c1ccccc1	10	-0.36	-0.021	0.8	9*	0	149*	123*
O=C(NCc1ccco1)c1cccn2c(=O)c3sccc3nc12	.	5*	-3.2*	0.9	2.9*	.	-18	-60
Cc1ccc(OCc2nnc(SCC(=O)c3ccccc3)n2Cc2ccco2)cc1	10	0.33	0.037	0.9	-0.43	-1	.	.
O=C(Nc1c(F)c(F)c(F)c(F)c1F)C1CCCCC1	-21	-0.6	-0.34	1	0.03	0	.	.
CCOC(=O)Cc1csc(NC(=O)COc2ccc(N(C)S(=O)(=O)c3cccs3)cc2)n1	.	-0.9	-0.69	1.1	6.2*	.	?	-23
CCCC(=O)N=C1SC2CS(=O)(=O)CC2N1c1ccc(CC)cc1 (stereo not given)	.	-0.75	0.0046	0.9	0.17	.	.	.
CCOc1ccc(Cn2c(O)cc(=O)[nH]c2=O)cc1	16	.	-0.17	0.9	-0.65	-3	.	.
COc1ccccc1N1CCN(C(c2cc3ccc(C)cc3[nH]c2=O)c2nnnn2C2CCCC2)CC1 (stereo not given)	-35	-0.56	1.3	1	-2.5*	0	?	-60
CN1C(=O)C(O)(CC(=O)c2ccccn2)c2cc(Br)ccc21 (stereo not given)	19	.	0.44	0.9	-2.7*	-1	?	-54
COc1cccc(-c2cc(C(F)(F)F)n3ncc(C(=O)NCC4CCCO4)c3n2)c1 (stereo not given)	-6	-0.1	-1.9	0.8	6.6*	0	?	-54
CCOC(=O)N1CCN(S(=O)(=O)c2ccc(C)cc2)C1c1ccccc1 (stereo not given)	.	-2.7	-0.46	1	3.2*	.	-6.5	-14
CCC(=O)c1ccc(OCC(O)Cn2c(C)nc3ccccc32)cc1 (stereo not given)	23	-2.2	-0.93	0.9	6.8*	-1	-34*	-96
CCC(c1nnnn1C(C)C)N1CCN(C2CCCC2)CC1 (stereo not given)	12	-0.0057	-1.2	1	-0.86	0	.	.
C=CCc1ccccc1OCC(O)CN1CCN(Cc2ccc3c(c2)OCO3)CC1 (stereo not given)	-6	-5.8*	-5.4*	0.9	6.9*	0	9.5	-22
Cc1cc(N2CCN(c3nc4ccccc4s3)CC2)n2ncnc2n1	58*	-2.3	-1.4	1	3.6*	0	8.4	?
CSc1nc2c(cnn2-c2ccc(C)c(C)c2)c(=O)[nH]1	-19	2.2	-0.96	0.9	-1.9	1	.	.
COCC(C)n1c(C)cc(C(=O)COC(=O)c2ccc(N3CCCC3=O)cc2)c1C (stereo not given)	14	-0.066	-0.73	1	-0.95	-1	.	.
FC(F)(F)c1nc2ncc(Cl)cc2[nH]1	6	-0.46	-0.27	1	-1.1	0	.	.
CCOc1ccc(N=CC2=C(O)CC(C)(C)CC2=O)cc1	23	0.85	0.13	1	-0.22	-1	.	.
c1ccc2c(c1)CCN(CCCNc1nc3ccccc3n3cnnc13)C2	-15	-0.86	-1.6	1	0.019	0	.	.
SMILES	S1P1 ag pot	D1 mod	M1 antagonist	TNAP act mid DEA	M1 ag	S1P3 ag	M1 agonist conf	M4 ag counter
CCC(c1c(C)[nH]oc1=O)c1c(C)[nH]oc1=O	3	-1.1	0.75	0.9	-0.2	0	.	.
COC(=O)CCC(=O)Nc1ccc(NC(C)=O)cc1	0	-0.84	-1.9	1	5.5*	-1	-8.9	-31
CCN1C(=S)SC(=O)C1=C1C=C(C)N(Cc2ccco2)C(C)=C1	.	-1.6	0.17	0.9	27*	.	135*	234*
Cc1ccnc(SCCn2c(N3CCN(c4ccccc4)CC3)nc3c2c(=O)[nH]c(=O)n3C)n1	-14	-4.5*	0.053	1	6.4*	-1	-7.8	?
Cc1ccc(S(=O)(=O)N2CCCC(C(=O)N(Cc3cccs3)C3CC3)C2)cc1 (stereo not given)	.	.	0.32	0.9	0.1	.	.	.
O=C(Nc1ccccc1C(=O)N1CCCC1)c1cccc(S(=O)(=O)N2CCCCC2)c1	-9	-0.94	0.18	0.9	-0.54	-1	.	.
CCCC(=O)N1CCN(c2ccc(NC(=O)c3cc4ccccc4o3)cc2Cl)CC1	66*	-2.7	-1.6	0.9	6.9*	-1	-17	-34
O=C(NC1CCCCCC1)C1CCN(S(=O)(=O)c2ccccc2)CC1	-40	-0.11	0.73	1	6.5*	-2	?	?
CCCCCOC(=O)c1ccccc1C(=O)O	22	-0.097	-0.33	0.8	3*	-1	-9.3	?
Cc1cc(C(=O)CSc2nnc(-c3ccco3)o2)c(C)n1-c1ccc2c(c1)OCCO2	62*	.	-0.29	0.9	12*	0	?	-44
